These results are taken from ChEMBL document CHEMBL1153109, “New potent 5-nitroindazole derivatives as inhibitors of Trypanosoma cruzi growth: synthesis, biological evaluation, and mechanism of action studies” (Bioorg Med Chem, 2009).

In series [1] the test system is Trypanosoma cruzi. Put plainly: Antitrypanosomal activity against Trypanosoma cruzi CL Brener epimastigotes after 5 days. The series is classed as functional, organism-based. Particulars: 120 h. The essentials:
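CL Brener epimastigotes grown at 28 °C in BHI–Tryptose with 5% FBS. Stationary-phase (10-day) cells inoculated at 1 × 10⁶ cells/mL into medium with drug from a DMSO stock (final DMSO ≤0.4%); control contains 0.4% DMSO. Growth followed by A600. Inhibition at day 5 is computed from the day 0 and day 5 absorbances relative to control. IC50 is the concentration reducing the absorbance ratio to 50%.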

A further series has as its system Caco-2. Put plainly: Cytotoxicity against human Caco-2 cells at 25 uM by MTT assay. It is filed as cell-based. The settings on record: caco-2, 25 µM. The essentials:
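Caco-2 cells kept in DMEM-F12 with 10% FBS, penicillin and streptomycin at 37 °C, 5% CO₂. Cells plated at 5 × 10⁴ cells/mL, then exposed to compound in PBS for 2 h. After washing, cells incubated with 0.5 mg/mL MTT for 120 min at 37 °C. Formazan dissolved in DMSO for 10 min at 37 °C and read at 540 nm.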
On the technique in general: Formazan colour is commonly taken as a measure of viable cells.

For series [2], the system named is Radical scavenging activity. Put plainly: Antioxidant activity assessed as DPPH radical scavenging activity. Details: concentration or dose not given beside the values. The series is classed as functional. The essentials: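 Scavenging of DPPH radical measured by ESR. Reaction mixtures contain 1.0 mM dpph and 1.0 mM 5-NI, both prepared in acetonitrile. The control contains no 5-NI. Signal recorded 1 min after the start of the reaction at microwave frequency 9.72 GHz and power 20 mW.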
(The DPPH test is a chemical assay of radical scavenging.)

The test system of series [3] is Trypanosoma cruzi. The series can be described thus: Inhibition of parasitic respiration in Trypanosoma cruzi tulahuen epimastigotes assessed as oxygen uptake at 0.83 mM relative to control. It is filed as functional.
Series [4] deals with Trypanosoma cruzi. The series can be described thus: Inhibition of parasitic respiration in Trypanosoma cruzi tulahuen epimastigotes assessed as oxygen uptake at 0.42 mM relative to control. It is filed as functional.
For series [5], the system named is Trypanosoma cruzi. The series can be described thus: Inhibition of parasitic respiration in Trypanosoma cruzi tulahuen epimastigotes assessed as oxygen uptake at 2 mM relative to control. The series is classed as functional.
Series [6] relates to Trypanosoma cruzi. Put plainly: Inhibition of parasitic respiration in Trypanosoma cruzi tulahuen epimastigotes assessed as oxygen uptake at 0.208 mM relative to control. The series is classed as functional.
The subject of series [7] is Trypanosoma cruzi. The series can be described thus: Inhibition of parasitic respiration in Trypanosoma cruzi tulahuen epimastigotes assessed as oxygen uptake at 0.104 mM relative to control. It is filed as functional.

In the case of `COc1nn(CCCN2CCCCC2)c2ccc([N+](=O)[O-])cc12`, the IC50 – broadly, the concentration at which inhibition is half-maximal – in the series on Trypanosoma cruzi [1] was more than 25 µM. In the series on Caco-2, this compound showed a Cytotoxicity of 0%. Moreover, the Activity in series [2] was less than 30%.
Taken in the same sequence, the figures for `COc1nn(CCN(C(C)C)C(C)C)c2ccc([N+](=O)[O-])cc12` were more than 25 µM, 15% and less than 30%.
On the same counts, the results for `CCN(CC)CCn1nc(OCc2ccccc2)c2cc([N+](=O)[O-])ccc21` are 11.3 µM, 30% and less than 30%.
For the compound `COc1nn(CCN(C)C)c2ccc([N+](=O)[O-])cc12`, the IC50 in the series with Trypanosoma cruzi [1] is more than 25 µM. The Cytotoxicity with Caco-2 worked out at 15%. Further, the Activity in series [2] was less than 30%.
On the same counts, the results for `O=[N+]([O-])c1ccc2c(c1)c(OCc1ccccc1)nn2CCN1CCCCC1` are 8.4 µM, 27% and less than 30%.
In the series on Trypanosoma cruzi [1], `COc1nn(CCCBr)c2ccc([N+](=O)[O-])cc12` registered a half-maximal inhibitory concentration (IC50) of 67.8 µM. Moreover, the Activity in series [2] is less than 30%.
Take `O=[N+]([O-])c1ccc2c(c1)c(OCc1ccccc1)nn2CCCCCN1CCCC1`: the IC50 with Trypanosoma cruzi [1] amounted to 7.5 µM. The compound further returned a Cytotoxicity with Caco-2 of 25%. In addition, the Activity in series [2] was less than 30%.
Taken in the same sequence, the figures for `COc1nn(CCCN(C)C)c2ccc([N+](=O)[O-])cc12` were more than 25 µM, 29% and less than 30%.
On the same counts, the results for `O=[N+]([O-])c1ccc2c(c1)c(OCc1ccccc1)nn2CCN1CCOCC1` are more than 25 µM, 0% and less than 30%.
Taken in the same sequence, the figures for `COc1nn(CCN2CCCCC2)c2ccc([N+](=O)[O-])cc12` were more than 25 µM, 10% and less than 30%.
For the compound `O=[N+]([O-])c1ccc2c(c1)c(OCc1ccccc1)nn2CCCCCBr`, the Oxygen uptake at 830 µM with Trypanosoma cruzi [3] was found to be 100%. Further, the IC50 with Trypanosoma cruzi [1] was 20.7 µM. In addition, the Oxygen uptake at 420 µM with Trypanosoma cruzi [4] worked out at 100%. Moreover, in the series with Trypanosoma cruzi [5], the Oxygen uptake at 2000 µM was 38%. In addition, the Activity in series [2] was less than 30%.
In turn, `O=[N+]([O-])c1ccc2c(c1)c(OCc1ccccc1)nn2CCCCCN1CCc2ccccc2C1` displayed an IC50 with Trypanosoma cruzi [1] of 12.9 µM. In the series with Caco-2, this compound displayed a Cytotoxicity of 15%. In series [2], the Activity was less than 30%.
On the same counts, the results for `CC(C)N(CCn1nc(OCc2ccccc2)c2cc([N+](=O)[O-])ccc21)C(C)C` are 9.2 µM, 0% and less than 30%.
In turn, `CN(C)CCCCCCn1nc(OCc2ccccc2)c2cc([N+](=O)[O-])ccc21` registered a 50% inhibitory concentration (IC50) in the series with Trypanosoma cruzi [1] of 9.4 µM. Also, the Oxygen uptake at 208 µM with Trypanosoma cruzi [6] turned out to be 59%. The Oxygen uptake at 420 µM in the series on Trypanosoma cruzi [4] came out at 52%. Further, the Cytotoxicity in the series with Caco-2 was 40%. Further, the Oxygen uptake at 104 µM with Trypanosoma cruzi [7] was found to be 100%. In addition, the Activity in series [2] was more than 40%.
For the compound `CCN(CC)CCn1nc(OC)c2cc([N+](=O)[O-])ccc21`, the IC50 with Trypanosoma cruzi [1] is more than 25 µM. Moreover, in the series with Caco-2, the Cytotoxicity is listed as 0%. Further, in series [2], the Activity is less than 30%.
Taken in the same sequence, the figures for `O=[N+]([O-])c1ccc2c(c1)c(OCc1ccccc1)nn2CCCCCCN1CCCCC1` were 7.4 µM, 33% and less than 30%.
`CN(C)CCn1nc(OCc2ccccc2)c2cc([N+](=O)[O-])ccc21` had a concentration for half-maximal inhibition (IC50) with Trypanosoma cruzi [1] of 25 µM. Moreover, the Oxygen uptake at 208 µM with Trypanosoma cruzi [6] is 64%. In addition, in the series with Trypanosoma cruzi [4], the Oxygen uptake at 420 µM is 51%. In addition, the Cytotoxicity with Caco-2 is given as 12%. Besides, in series [2], the Activity was less than 30%.
In turn, `COc1nn(CCN2CCOCC2)c2ccc([N+](=O)[O-])cc12` had a half-inhibitory concentration (IC50) in the series on Trypanosoma cruzi [1] of more than 25 µM. The compound further displayed a Cytotoxicity in the series with Caco-2 of 0%. Moreover, the Activity in series [2] was less than 30%.
Taken in the same sequence, the figures for `O=[N+]([O-])c1ccc2c(c1)c(OCc1ccccc1)nn2CCCCCN1CCCCCC1` were 10.5 µM, 25% and more than 40%.
Regarding `O=[N+]([O-])c1ccc2c(c1)c(OCc1ccccc1)nn2CCCCCCBr`, in the series with Trypanosoma cruzi [3], the Oxygen uptake at 830 µM turned out to be 100%. In addition, 19.3 µM corresponded to half-maximal inhibition in the series with Trypanosoma cruzi [1] (IC50). Also, the Oxygen uptake at 420 µM with Trypanosoma cruzi [4] turned out to be 100%. The Oxygen uptake at 2000 µM in the series on Trypanosoma cruzi [5] stood at 100%. Also, in series [2], the Activity is less than 30%.
